Screening data (PubChem)
GPR7 antagonist – GPR7 receptor antagonists, primary screen, cell-based, fluorescence, single concentration | AID 1861, 2009 | Neuropeptides B/W receptor type 1 (Homo sapiens), P48145 | 290,000 tested, 1.1% active | GPR7-expressing cells, fluorescence antagonist assay | inhibition, % at 4.4 µM; in the data active = inhibition above about 16%, passing the limit was not always enough;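 also: cells stimulated with the agonist NPW; 0% = agonist with vehicle and 100% = vehicle without agonist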
TAAR1 antagonist – human TAAR1 antagonists, primary screen, Fluo-8 calcium fluorescence, CHO RD-HGA16 cells | Trace amine-associated receptor 1 (Homo sapiens), Q96RJ0 | antagonist | inhibition, % at 3 µM | 360,000 tested, 1.5% active | AID 624466, 2012;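 active = inhibition above a per-plate cutoff, the mean inhibition of test compounds on that plate plus 3 SD, cut at about 49% in these data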;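 also: 0% = DMSO plus EC80 beta-PEA response and 100% = DMSO alone without agonist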
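Material: CHO RD-HGA16 cells bearing hTAAR1; compound dosing: one-point dosing, 3 µM nominal final; schedule: dye loading 75 min at 37 °C, then 30 min room temperature; measured by: calcium fluorescence with Fluo-8; control set: vehicle and agonist controls; replication: n of 1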
OX1R antag-1 – antagonists of human orexin 1 receptor (OX1R). Orexin/Hypocretin receptor type 1 (Homo sapiens), O43613. OX1R-expressing cells, FRET antagonist read-out. inhibition, % at 6.6 µM. 330,000 tested, 1.8% active; in the data active = inhibition mostly above about 38%, no sharp cut-off; inactive = mostly below about 40%;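 also: 0% = agonist challenge alone and 100% = reference antagonist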
Target sequence (O43613 whole entry, looked up): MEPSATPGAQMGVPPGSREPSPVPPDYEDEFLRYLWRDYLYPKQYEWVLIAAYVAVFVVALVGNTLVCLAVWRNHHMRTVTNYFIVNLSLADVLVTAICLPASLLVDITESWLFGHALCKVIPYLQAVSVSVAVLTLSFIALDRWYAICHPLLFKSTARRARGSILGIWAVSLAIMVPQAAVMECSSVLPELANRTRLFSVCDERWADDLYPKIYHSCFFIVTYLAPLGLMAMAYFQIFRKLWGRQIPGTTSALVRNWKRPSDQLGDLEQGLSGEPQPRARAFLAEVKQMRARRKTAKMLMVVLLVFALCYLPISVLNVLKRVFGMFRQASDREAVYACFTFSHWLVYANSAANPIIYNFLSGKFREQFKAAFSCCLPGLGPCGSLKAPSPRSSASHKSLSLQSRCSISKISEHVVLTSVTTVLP
TAAR1 agonist – human TAAR1 agonists, primary screen, Fluo-8 calcium fluorescence, CHO RD-HGA16 cells | Trace amine-associated receptor 1 (Homo sapiens), Q96RJ0 | vehicle wells 0%, saturating PEA agonist 100% | activation, % at 3 µM | 360,000 tested, 0.99% active | AID 624467, 2012;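 active = activation above the mean activation of all test compounds in the run plus 3 SD, cut at about 38% in these data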
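Repeats: no replicates (n 1) | Material: CHO-derived RD-HGA16 cells with stable Gα16 and human TAAR1 | Technique: Kinetic Fluo-8 calcium fluorescence | Schedule: 17-24 h seeding, 75 min 37 °C dye, 30 min RT | Evaluation: % activation from peak over basal fluorescence ratio, DMSO-to-PEA scaled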
CHO parental Ca – ATP-evoked calcium signal inhibitors, parental CHO, primary screen, counter-screen for OX1R antagonist project, cell-based, fluorescence, Fluo-8 calcium dye | parental CHO-K1, ATP-induced calcium, Fluo-8 fluorescence | inhibition, % at 5.6 µM | 330,000 tested, 0.63% active | AID 463079, 2010;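 active = inhibition above that plate's mean sample inhibition plus 3 SD, cut at about 26% in these data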;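 also: 0% = ATP-challenged DMSO wells and 100% = DMSO wells without ATP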
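Test system: untransfected parental CHO cell line. Compound: one dose, 5.6 µM nominal. Detection: intracellular calcium via Fluo-8 no-wash fluorescent dye. Measure: % inhibition. Benchmarks: ATP-challenged DMSO wells low, unchallenged DMSO wells high.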
OX1R antag-2 – OX1R (HCRTR1) antagonists, primary screen, fluorescence, CHO/OX1R cells, Fluo-8 calcium, orexin A; inhibition, % at 5 µM; Orexin/Hypocretin receptor type 1 (Homo sapiens), O43613; 330,000 tested, 0.43% active; Fluo-8 calcium fluorescence;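 active = inhibition above its plate's threshold, mean inhibition of all tested compounds on the plate plus 3 SD, cut at about 37% in these data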;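 also: 0% = orexin A challenge wells and 100% = SB-334867-A antagonist wells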
Starred values were filed as active, the others as inactive; . = no result shown; ! = not confirmed by another sample. This is a sample that favours compounds with a hit; in the whole collection about 4.5% have one here.

SMILES | GPR7 antagonist | TAAR1 antagonist | OX1R antag-1 | TAAR1 agonist | CHO parental Ca | OX1R antag-2
CN1CCN(C2CCN(c3ccc(Nc4nnc(Cl)c(Nc5ccccc5S(C)(=O)=O)n4)c(OC(CF)CF)c3)CC2)CC1 | . | 7 | 19 | 7 | 2 | -10
Cc1ccc(SCCNC(=S)Nc2ccc(C)c(C)c2)cc1 | -29 | 25 | 10 | 6 | -25 | -28
Cc1ccc(-n2sc3cc(F)ccc3c2=O)c(C)c1 | . | 7 | . | 49* | . | .
C#CCN1C(=O)[C@]2(OC[C@@H]3Cc4ccccc4[C@@H]3C=C2C)c2ccccc21 | . | 16 | . | 1 | . | .
O=C(NNC(=O)c1cc([N+](=O)[O-])ccc1Cl)c1cccs1 | 0 | -8 | 46* | 0 | -4 | -4
Cc1cccn2c(=O)c3cc(C(=O)NCc4ccco4)c(=N)n(CCOCCO)c3nc12 | -3 | . | 44* | . | 6 | -3
COCCCn1c(=NC(=O)c2ccccc2)c(C#N)cc2c(=O)n3cccc(C)c3nc21 | -14 | -37 | 55* | 2 | 10 | 2
O=C(Nc1ccc(C(=O)O)cc1)/C(=C\C=C\c1ccccc1)NC(=O)c1cccc(Br)c1 | 2 | 9 | 11 | 0 | -5 | -6
O=C(CCN1C(=O)/C(=C/c2ccccc2Cl)SC1=S)Nc1ccccn1 | -40 | 45 | 65* | 5 | -13 | -40
Cc1csc(=O)n1CC(=O)OCC(=O)NCc1ccc(F)cc1 | . | -21 | 8 | 6 | 4 | -2
O=[N+]([O-])c1cc(S(=O)(=O)N2CCOCC2)ccc1OCc1cccc(Cl)c1 | . | 35 | 1 | 1 | -18 | 19
CN1c2ccsc2/C(=N/Nc2ccc(F)cc2)CS1(=O)=O | 17 | 29 | 15 | 44* | -1 | -18
Cc1ccc(C(C)C)c(OCC(=O)NS(=O)(=O)c2ccc(Cl)cc2)c1 | -15 | -14 | 59* | -1 | -13 | -7
Nc1ccn([C@@H]2O[C@H](C(=O)N[C@H](Cc3ccccc3)C(=O)NCC(F)(F)F)[C@@H](O)[C@H]2O)c(=O)n1 | . | -16 | . | 2 | . | .
O=C(O)c1ccc(S(=O)(=O)c2ccc([N+](=O)[O-])cc2[N+](=O)[O-])cc1 | 4 | -3 | 57* | 2 | 1 | -7
COc1cc(-c2cc(NC(C)=O)c3ncc(-c4ccc(F)cc4)n3c2)cc(OC)c1OC | . | 52* | . | 13 | . | .
CC(=O)OC1CCC2(C)C(CCC3C2CC(=O)C2(C)C3CC(C3CCCC3=O)C2C(C)=O)C1 (stereo not drawn) | . | -9 | . | -1 | . | .
CC(OC(=O)c1ccc(O)cc1)C(=O)Nc1ccc(Oc2ccccc2)cc1 (stereo not drawn) | . | 49* | 13 | 3 | 23 | 11
CN(Cc1cccc(F)c1)C(=O)c1ccccc1Sc1ccccc1C#N | 13 | 12 | 41 | 1 | -4 | -21
CCCn1c(C(O)c2ccc(OC)c(OC)c2)nc2ccccc21 (stereo not drawn) | -5 | 3 | 19 | 3 | -4 | -3
Cc1nc2c(Br)cc(Br)cc2cc1O | 9 | 0 | 55* | 13 | 5 | -14
O=C(/C=C\c1ccccc1[N+](=O)[O-])Nc1ccccc1 | -13 | 26 | 10 | 1 | -6 | -20
COc1ccc(S(=O)(=O)N2CCOC2CNC(=O)C(=O)NCCc2ccccc2OC)cc1C (stereo not drawn) | 2 | 3 | 25 | 13 | -15 | -10
O=C(CSc1n[nH]c(=O)[nH]c1=O)c1cccc([N+](=O)[O-])c1 | -11 | 5 | 48* | 0 | 2 | -8
O=C(NC1CCCC1)c1cccc2c1C(=O)c1ccc(N3CCCCC3)cc1S2(=O)=O | . | 21 | 4 | 10 | -9 | -22
COc1ccc2cc3[n+](cc2c1OC)CCc1cc2c(cc1-3)OCO2 | -4 | -14 | 55*! | -1 | -9 | -2
C[C@@H]1COc2cccc(N3CCCC3)c2S(=O)(=O)N1 | . | 20 | . | 0 | . | .
NS(=O)(=O)c1ccc(-n2nncc2-c2ccco2)cc1 | -2 | -16 | 29 | 3 | 4 | 1
